Screening data as filed in PubChem.
PPC-1+TRAIL kill: compounds killing PPC-1 cancer cells with TRAIL present, primary screen, TRAIL potentiator project, ATPLite luminescence, uHTS | actives 0.41% (n = 220,000) | PPC-1 cells + TRAIL, ATPLite viability luminescence | cell killing (% activity), % at 4 µM or 5 µM;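 active = cell killing above 50% in the first pass at 4 µM, then a duplicate retest at 5 µM averaging 50% or more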
C8 TRAIL sens: viability loss with TRAIL in NB7+C8 cells, primary screen, TRAIL sensitizer project, cell-based, ATPlite luminescence | inhibition (viability loss, TRAIL sensitization), % at 10 µM | actives 1% (n = 360,000) | AID 624354, 2012;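 active = compounds causing at least 50% loss of cell viability in the single-dose screen, relative to plate controls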
HSP90 refold inh: HSP90 inhibitors, primary screen, cell lysate, luminescence; Heat shock protein HSP 90 (rabbit reticulocyte lysate; luciferase refolding); Rabbit reticulocyte lysate, luciferase refolding luminescence, 3 h; inhibition, % at 5.6 µM; actives 0.91% (n = 290,000);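 active = inhibition above the screen-wide mean plus 3 SD, computed separately per campaign, cut at about 16% in these data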;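 also: inhibitors lower the luminescence because luciferase stays unfolded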
FLuc stim CS: FLuc activators, initial screening, artefact control for FLuc-dependent activation tests, biochemical, ATPlite luminescence; Luciferin 4-monooxygenase (Photinus pyralis), P08659; ATPlite luciferase biochemical, 10 min; 0 = ATP-free wells, 1 = DMSO control; activation factor at 10 µM; 200,000 tested, under 10 active; AID 1027, 2008;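 active = luciferase activation factor, scaled between plate controls, of at least 2 with compound at 10 µM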
Target sequence (P08659 whole entry, looked up): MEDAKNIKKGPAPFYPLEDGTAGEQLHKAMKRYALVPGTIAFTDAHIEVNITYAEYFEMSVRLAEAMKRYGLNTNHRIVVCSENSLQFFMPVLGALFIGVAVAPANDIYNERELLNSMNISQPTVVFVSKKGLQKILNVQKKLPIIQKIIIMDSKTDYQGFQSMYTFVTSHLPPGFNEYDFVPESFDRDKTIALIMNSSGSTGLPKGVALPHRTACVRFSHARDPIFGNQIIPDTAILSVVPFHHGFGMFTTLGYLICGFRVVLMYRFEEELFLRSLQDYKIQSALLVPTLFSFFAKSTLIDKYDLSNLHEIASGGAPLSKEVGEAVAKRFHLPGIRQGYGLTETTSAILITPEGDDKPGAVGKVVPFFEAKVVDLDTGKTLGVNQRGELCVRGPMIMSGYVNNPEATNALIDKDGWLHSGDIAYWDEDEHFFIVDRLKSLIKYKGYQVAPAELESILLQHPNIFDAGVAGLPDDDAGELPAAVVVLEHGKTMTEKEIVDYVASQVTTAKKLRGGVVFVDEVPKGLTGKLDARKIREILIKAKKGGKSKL
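Material: Luciferase/luciferin reagent mix | Doses: Test compounds dosed from 2 mM stocks in 100% DMSO | Timing: 10 min incubation after luciferase reagent addition, room temperature | Measured by: Luminescence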
FLuc inh counter: firefly luciferase enzyme inhibitors, primary screen, artefact control for luciferase-based inhibitor screens, biochemical, luminescence, ATPLite; Luciferin 4-monooxygenase (Photinus pyralis), P08659; 10 min; inhibition, % at 10 µM; actives 1.5% (n = 200,000);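 active = inhibition above about 50% when tested at 10 µM, limit read from the data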
A number is an active result; – = inactive; · = no result shown. The list is not random: actives were taken first. Their share in the collection is about 2%.

SMILES | PPC-1+TRAIL kill | C8 TRAIL sens | HSP90 refold inh | FLuc stim CS | FLuc inh counter
CNC(=O)c1ccsc1NC(=O)c1ccc2c(c1)CCCC2 | – | – | – | – | 74.3
O=C(Nc1ccc2c(c1)OCCO2)c1ccccc1Cl | · | – | · | · | ·
CCC(CC)C(=O)N(C)c1c(C)nc2c(OCc3cc(Cl)cc(Cl)c3)cccn12 | · | – | · | · | ·
O=C(Nc1ccc2c(c1)OCCO2)C1CCC1 | – | – | – | – | –
CN(C)c1ccc(C=c2c3ccccc3n3c2c2c([n+]3C)CCCC2)cc1 | · | – | · | · | ·
C[C@@H](c1ccccc1)N1C[C@H](COCc2ccccc2)Oc2cc(N3CC[C@H](N(C)C)C3)ccc2S1(=O)=O | · | – | · | · | ·
COC(=O)[C@@]12C[C@@H](CC(=O)NCC34CC5CC(CC(C5)C3)C4)C(=O)N(Cc3cccc4ccccc34)C1=CCC(C)(C)C2 | · | – | · | · | ·
O=C1OC(c2ccccc2)=C/C1=C/c1cccs1 | – | – | – | – | 79
O=C(/C=C\c1ccccc1)Nc1nccs1 | – | – | – | – | 53
COc1ccc(N=C(C)C2=C(O)c3ccccc3C2=O)cc1 | 63.4 | 69.7 | – | – | 81.4
C#CCN(C[C@@H]1[C@@H](OC(=O)NCC2CCCCC2)[C@@H](OC(=O)NCC2CCCCC2)Cn2c(=O)ccc(=O)n21)S(=O)(=O)c1ccc(C)cc1 | · | 93 | · | · | ·
O=C(CC1SC(=O)N(Cc2cccc3ccccc23)C1=O)Nc1nccs1 (stereo not drawn) | – | 53 | – | – | –
COc1cccc2cc(-c3ccccc3)c(=O)oc12 | – | – | – | – | 59.5
Oc1ccc(N=C/C=C/c2ccc(Br)cc2)cc1-c1nc2ccccc2s1 | – | · | – | – | –
CC(C)=C(NC(=O)c1ccccc1Br)C(=O)NCCc1nc2ccccc2[nH]1 | – | – | – | · | ·
CCOC(=O)CNC(=O)CSc1nc(C(C)C)nc2c1cnn2-c1ccccc1 | · | – | · | · | ·
Cc1cc(C(=O)N/N=C/c2cccs2)no1 | – | – | – | – | –
COc1ccc(/C=C2/SC(=O)NC2=O)cc1 | – | – | – | – | 54
Cc1ccc(S(=O)(=O)/N=C2\C=C(Nc3ccc(O)cc3)C(=O)c3ccccc32)cc1 | · | 93 | · | · | ·
O=C(CCl)Nc1ccccc1C(=O)Nc1ccc2c(c1)OCO2 | – | 50 | – | · | ·
CCc1cc2c(Sc3nc4ccccc4s3)ncnc2s1 | – | – | – | – | –
CSc1ncccc1C(=O)Nc1ccc(F)c(F)c1F | – | – | – | – | –
CC1(Cc2ccc(OC(F)(F)F)cc2)C(=O)Nc2ccc(S(=O)(=O)NC3CCCCC3)cc21 (stereo not drawn) | · | 63.7 | · | · | ·
C[C@@H]1CN([C@H](C)CO)C(=O)c2cc(Br)cnc2O[C@@H]1CN(C)C(=O)NC1CCCC1 | · | – | · | · | ·
COc1ccc2nc(NC(=O)c3cccc(N4C(=O)CCC4=O)c3)sc2c1 | · | 58 | · | · | ·
SMILES | PPC-1+TRAIL kill | C8 TRAIL sens | HSP90 refold inh | FLuc stim CS | FLuc inh counter
OC(c1ccc(CN2CCCCC2)cc1)c1ncc(-c2ccccc2F)[nH]1 (stereo not drawn) | · | – | · | · | ·
O=C(COC(=O)c1ccco1)Nc1ccc2c(c1)OCCO2 | – | – | – | – | 69
CN(Cc1cnccn1)Cc1ccccc1OCC(O)CN1CCc2ccccc2C1 (stereo not drawn) | – | – | – | – | –
COc1cccc(CNC(=O)CCSCc2ccccc2F)c1 | – | – | – | – | –
CCOc1cc(/C=N/Nc2ncnc(Cl)c2N)ccc1O | – | – | – | – | 65
COc1ccc(-c2cc3nc[nH]c(=O)c3s2)cc1 | – | 61 | – | – | 72
Cc1ccccc1CC1SC(N=C(N)N)=NC1=O (stereo not drawn) | · | – | – | · | ·
O=C(N/N=C/c1ccco1)c1cccc(N2CCCC2=O)c1 | – | – | – | – | 52
Cc1ccc(-c2nc3c(Cl)cc(C(F)(F)F)cn3c2Cc2cccc(F)c2)cc1 | · | – | · | · | ·
O=C(CCl)N1CCCC1c1ccc2c(c1)OCCO2 (stereo not drawn) | · | 64.6 | – | · | ·
COc1cccc(NC(=O)NCc2c(-c3ccccc3)noc2C)c1 | – | – | – | · | ·
Cc1ccc(/C=N/NC(=O)c2cc(C)oc2C)cc1 | – | 50 | – | · | ·
Cc1nc(Nc2ccccc2)sc1-c1ccccc1 | – | 66 | – | – | 85
Cc1cc(O)c(/C=N/Nc2cccc(Cl)c2)c(=O)o1 | – | – | – | – | –
O=C(N/C(=C/c1ccc(Cl)cc1)c1nc2ccccc2[nH]1)c1ccco1 | – | – | – | – | –
COc1cccc(CN(C)C(=O)C2CCN(S(=O)(=O)c3cccs3)CC2)c1OC | · | – | · | · | ·
c1cc(-c2cccs2)nc(-c2cccs2)c1 | – | – | – | – | –
CC(=O)Nc1cccc(C(=O)OCC(=O)c2ccccc2Cl)c1 | – | – | – | – | 82
COc1ccc(-c2nn(-c3ccccc3)cc2/C=C/C(=O)N2CCOCC2)cc1OC | – | – | – | – | –
Cc1cc(C)c(NC(=S)NC(=O)c2ccccc2)cc1C | · | – | · | · | ·
Cc1cc(NC(=O)C(C)SCC(=O)OCC(=O)N(C)c2ccccc2)no1 (stereo not drawn) | · | – | · | · | ·
CCOc1cc(/C=N/Nc2ccc(C(=O)O)cc2)ccc1OC(=O)c1ccccc1C | – | – | – | · | ·
COC(=O)c1ccc(N=NNc2cccc(Br)c2)cc1 | – | – | – | – | –
CCN1/C(=C/c2ccc3cc(C)ccc3[n+]2CC)Sc2ccccc21 | 66 | – | – | – | –
CCN(CC)c1ccc(N=Nc2ncn[nH]2)cc1 | – | – | – | – | 82
SMILES | PPC-1+TRAIL kill | C8 TRAIL sens | HSP90 refold inh | FLuc stim CS | FLuc inh counter
CC(C)Nc1ccc(Nc2ccnc3cc4ccccc4cc23)cc1 | – | 92 | – | · | ·
CC(C)Oc1cccc(-c2cc(C(=O)NC(=S)N(C)c3ccccc3C(=O)O)c3ccccc3n2)c1 | – | – | – | – | 64
Cc1cccc(NC(=O)c2cc3ccccc3c(=O)o2)n1 | · | 59.7 | · | · | ·
COc1ccccc1N1CCN(c2ccc(-c3ccccc3)nn2)CC1 | – | 87 | – | – | 90
O=c1[nH]c(/C(=N\O)c2ccccc2)no1 | – | 73 | – | – | –
CCN1CCc2nc(NC(=O)c3ccccc3)sc2C1 | – | 50 | – | – | –
O=C(NC1CCCCC1)C(c1cccnc1)N(C(=O)CCl)c1cccc(Cl)c1 (stereo not drawn) | – | 98 | – | – | –
COc1ccc(/C=N\NC(=O)C2=NNC(=O)C2C)cc1 (stereo not drawn) | – | – | – | – | 68.8
COC(=O)c1ccccc1NC1=C/C(=N\S(=O)(=O)c2cccs2)c2ccccc2C1=O | – | 80 | – | – | –
Oc1ccc2ccccc2c1/C=N/Nc1nnc(-c2ncc[nH]2)c2ccccc12 | – | – | – | – | –
